# In ChEMBL document CHEMBL1629690, “Development of hexadecyloxypropyl tenofovir (CMX157) for treatment of infection caused by wild-type and nucleoside/nucleotide-resistant HIV” (Antimicrob Agents Chemother, 2010):
# How the values were obtained:
# [1] = system: Human immunodeficiency virus 1; assay: Antiviral activity against HIV1 isolate 180 harboring reverse transcriptase K65R mutant gene obtained as site-directed mutant of NL4-3 by phenosense assay; format: functional, organism-based; conditions: Human immunodeficiency virus 1, isolate 180
# Summary of the method: (§1)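 Recombinant-virus PhenoSense HIV assay run on a panel of 30 NRTI-resistant HIV-1 mutants and two wild-type viruses. Each virus is tested across increasing drug concentrations to give an inhibition curve and EC50. Fold change is the test recombinant EC50 divided by the EC50 of the drug-sensitive wild-type reference virus.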
# [2] = system: Human immunodeficiency virus 1; assay: Antiviral activity against HIV1 isolate 160 harboring reverse transcriptase S68G/V75(I/T)/F77L/Y115F/F116Y /Q151M mutant gene by phenosense assay relative to wild type; format: functional; summary of the method: as §1
# [3] = system: Human immunodeficiency virus 1; assay: Antiviral activity against HIV1 isolate 069 harboring reverse transcriptase D67E/T69SSG/V75M/M184V/L210W/T215Y mutant gene by phenosense assay relative to wild type; format: functional; summary of the method: as §1
# [4] = system: Human immunodeficiency virus 1; assay: Antiviral activity against HIV1 isolate 192 harboring reverse transcriptase M41L/T215Y mutant gene by phenosense assay; format: functional, organism-based; conditions: Human immunodeficiency virus 1, isolate 192; summary of the method: as §1
# [5] = system: Human immunodeficiency virus 1; assay: Antiviral activity against HIV1 isolate 203 harboring reverse transcriptase M41L/L210W/T215Y/M184V mutant gene by phenosense assay relative to wild type; format: functional
# Summary of the method: (§2)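 PhenoSense HIV recombinant virus assay: patient-derived HIV-1 with major NRTI resistance mutations tested against increasing drug concentrations to give inhibition curves. EC50 is the concentration giving 50% inhibition. Fold change is the test recombinant EC50 divided by the EC50 of a drug-sensitive wild-type reference virus. Panel of 30 NRTI-resistant isolates plus two wild-type viruses.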
# [6] = system: Human immunodeficiency virus 1; assay: Antiviral activity against HIV1 isolate 071 harboring reverse transcriptase 65R/S68N/184V mutant gene by phenosense assay relative to wild type; format: functional; summary of the method: as §1
# [7] = system: Human immunodeficiency virus 1; assay: Antiviral activity against HIV1 isolate 188 harboring reverse transcriptase T215Y/M184V mutant gene by phenosense assay; format: functional, organism-based; conditions: Human immunodeficiency virus 1, isolate 188; summary of the method: as §1
# [8] = system: Human immunodeficiency virus 1; assay: Antiviral activity against HIV1 isolate 162 harboring reverse transcriptase A62V/V75I/F77L/Y115F/F116Y/Q151M/M184V mutant gene by phenosense assay relative to wild type; format: functional; summary of the method: as §1
# [9] = system: Human immunodeficiency virus 1; assay: Antiviral activity against HIV1 isolate 215 harboring reverse transcriptase D67N/K70E mutant gene by phenosense assay; format: functional, organism-based; conditions: Human immunodeficiency virus 1, isolate 215; summary of the method: as §2
# [10] = system: Human immunodeficiency virus 1; assay: Antiviral activity against HIV1 isolate 206 harboring reverse transcriptase D67N/K70R mutant gene by phenosense assay relative to wild type; format: functional; summary of the method: as §2
# [11] = system: Human immunodeficiency virus 1; assay: Antiviral activity against HIV1 isolate 157 harboring reverse transcriptase L74V/M184V mutant gene by phenosense assay relative to wild type; format: functional; summary of the method: as §1
# [12] = system: Human immunodeficiency virus 1; assay: Antiviral activity against HIV1 isolate 166 harboring reverse transcriptase L74V mutant gene obtained as site-directed mutant of NL4-3 by phenosense assay relative to wild type; format: functional; summary of the method: as §1
# [13] = system: Human immunodeficiency virus 1; assay: Antiviral activity against HIV1 isolate 063 harboring reverse transcriptase M41L/D67N/K70R/M184V/L210W/T215Y/K219E mutant gene by phenosense assay; format: functional, organism-based; conditions: Human immunodeficiency virus 1, isolate 063; summary of the method: as §1
# [14] = system: Human immunodeficiency virus 1; assay: Antiviral activity against HIV1 isolate 211 harboring reverse transcriptase D67N/K70R/T215F/K219E/M184V mutant gene by phenosense assay; format: functional, organism-based; conditions: Human immunodeficiency virus 1, isolate 211; summary of the method: as §2
# [15] = system: Human immunodeficiency virus 1; assay: Antiviral activity against HIV1 isolate 153 harboring reverse transcriptase L74V mutant gene by phenosense assay relative to wild type; format: functional; summary of the method: as §1
# [16] = system: Human immunodeficiency virus 1; assay: Antiviral activity against HIV1 isolate 201 harboring reverse transcriptase M41L/L210W/T215Y mutant gene by phenosense assay; format: functional, organism-based; conditions: Human immunodeficiency virus 1, isolate 201; summary of the method: as §1
# [17] = system: Human immunodeficiency virus 1; assay: Antiviral activity against HIV1 isolate 067 harboring reverse transcriptase A62V/D67G/T69SVG/V75I/T215I mutant gene by phenosense assay; format: functional, organism-based; conditions: Human immunodeficiency virus 1, isolate 067; summary of the method: as §1
# [18] = system: Human immunodeficiency virus 1; assay: Antiviral activity against HIV1 isolate 066 harboring reverse transcriptase 184V mutant gene by phenosense assay relative to wild type; format: functional; summary of the method: as §1
# [19] = system: Human immunodeficiency virus 1; assay: Antiviral activity against HIV1 isolate 061 harboring reverse transcriptase M41L/D67N/K70R/M184V/L210W/T215Y/K219E mutant gene by phenosense assay relative to wild type; format: functional; summary of the method: as §1
# [20] = system: Human immunodeficiency virus 1; assay: Antiviral activity against HIV1 isolate 200 harboring reverse transcriptase M41L/L210W/T215Y mutant gene by phenosense assay; format: functional, organism-based; conditions: Human immunodeficiency virus 1, isolate 200; summary of the method: as §1
# [21] = system: Human immunodeficiency virus 1; assay: Antiviral activity against HIV1 isolate 058 harboring reverse transcriptase M41L/D67N/K70R/L210W/T215F/K219Q mutant gene by phenosense assay relative to wild type; format: functional; summary of the method: as §1
# [22] = system: Human immunodeficiency virus 1; assay: Antiviral activity against HIV1 isolate 157 harboring reverse transcriptase L74V/M184V mutant gene by phenosense assay; format: functional, organism-based; conditions: Human immunodeficiency virus 1, isolate 157; summary of the method: as §1
# [23] = system: Human immunodeficiency virus 1; assay: Antiviral activity against HIV1 isolate 063 harboring reverse transcriptase M41L/D67N/K70R/M184V/L210W/T215Y/K219E mutant gene by phenosense assay relative to wild type; format: functional; summary of the method: as §1
# [24] = system: Human immunodeficiency virus 1; assay: Antiviral activity against HIV1 isolate 201 harboring reverse transcriptase M41L/L210W/T215Y mutant gene by phenosense assay relative to wild type; format: functional; summary of the method: as §2
# [25] = system: Human immunodeficiency virus 1; assay: Antiviral activity against HIV1 isolate 160 harboring reverse transcriptase S68G/V75(I/T)/F77L/Y115F/F116Y /Q151M mutant gene by phenosense assay; format: functional, organism-based; conditions: Human immunodeficiency virus 1, isolate 160; summary of the method: as §1
# [26] = system: Human immunodeficiency virus 1; assay: Antiviral activity against HIV1 isolate 066 harboring reverse transcriptase 184V mutant gene by phenosense assay; format: functional, organism-based; conditions: Human immunodeficiency virus 1, isolate 066; summary of the method: as §1
# [27] = system: Human immunodeficiency virus 1; assay: Antiviral activity against HIV1 isolate 203 harboring reverse transcriptase M41L/L210W/T215Y/M184V mutant gene by phenosense assay; format: functional, organism-based; conditions: Human immunodeficiency virus 1, isolate 203; summary of the method: as §2
# [28] = system: Human immunodeficiency virus 1; assay: Antiviral activity against HIV1 isolate 057 expressing wild type reverse transcriptase gene by phenosense assay; format: functional, organism-based; conditions: Human immunodeficiency virus 1, isolate 057
# Summary of the method: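 In the PhenoSense recombinant virus assay, virus was tested against increasing drug concentrations. EC50 came from the inhibition curve and was compared with a drug-sensitive reference virus.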
# [29] = system: Human immunodeficiency virus 1; assay: Antiviral activity against HIV1 isolate 061 harboring reverse transcriptase M41L/D67N/K70R/M184V/L210W/T215Y/K219E mutant gene by phenosense assay; format: functional, organism-based; conditions: Human immunodeficiency virus 1, isolate 061; summary of the method: as §1
# [30] = system: Human immunodeficiency virus 1; assay: Antiviral activity against HIV1 isolate 217 harboring reverse transcriptase D67N/K70E/M184V mutant gene by phenosense assay; format: functional, organism-based; conditions: Human immunodeficiency virus 1, isolate 217; summary of the method: as §2
# [31] = system: Human immunodeficiency virus 1; assay: Antiviral activity against HIV1 isolate 185 harboring reverse transcriptase T215Y mutant gene by phenosense assay relative to wild type; format: functional; summary of the method: as §1
# [32] = system: Human immunodeficiency virus 1; assay: Antiviral activity against HIV1 isolate 185 harboring reverse transcriptase T215Y mutant gene by phenosense assay; format: functional, organism-based; conditions: Human immunodeficiency virus 1, isolate 185; summary of the method: as §1
# [33] = system: Human immunodeficiency virus 1; assay: Antiviral activity against HIV1 isolate 180 harboring reverse transcriptase K65R mutant gene obtained as site-directed mutant of NL4-3 by phenosense assay relative to wild type; format: functional; summary of the method: as §1
# [34] = system: Human immunodeficiency virus 1; assay: Antiviral activity against HIV1 isolate 058 harboring reverse transcriptase M41L/D67N/K70R/L210W/T215F/K219Q mutant gene by phenosense assay; format: functional, organism-based; conditions: Human immunodeficiency virus 1, isolate 058; summary of the method: as §1
# [35] = system: Human immunodeficiency virus 1; assay: Antiviral activity against HIV1 isolate 153 harboring reverse transcriptase L74V mutant gene by phenosense assay; format: functional, organism-based; conditions: Human immunodeficiency virus 1, isolate 153; summary of the method: as §1
Compound,EC50 [1] [µM],fold change (FC) [2],fold change (FC) [3],EC50 [4] [µM],fold change (FC) [5],fold change (FC) [6],EC50 [7] [µM],fold change (FC) [8],EC50 [9] [µM],fold change (FC) [10],fold change (FC) [11],fold change (FC) [12],EC50 [13] [µM],EC50 [14] [µM],fold change (FC) [15],EC50 [16] [µM],EC50 [17] [µM],fold change (FC) [18],fold change (FC) [19],EC50 [20] [µM],other results
Nc1nc(NC2CC2)c2ncn([C@H]3C=C[C@@H](CO)C3)c2n1 [ABACAVIR],4.6,19,26,3.4,4.6,6.6,7.6,>29,2.4,1.4,5.2,1.9,14,7.7,1.9,4.2,33,2.7,9.1,5,fold change (FC) [21]: 4.4; EC50 [22]: 9.2 µM; fold change (FC) [23]: 7.9; fold change (FC) [24]: 2.4; EC50 [25]: 34 µM; EC50 [26]: 4.8 µM; EC50 [27]: 8.2 µM; EC50 [28]: 1.7 µM; EC50 [29]: 22 µM; EC50 [30]: 5.1 µM; fold change (FC) [31]: 2.1; EC50 [32]: 3.7 µM; fold change (FC) [33]: 2.6; EC50 [34]: 7.9 µM; EC50 [35]: 3.4 µM
O=c1[nH]cnc2c1ncn2[C@H]1CC[C@@H](CO)O1 [DIDANOSINE],11,12,4.4,6.3,1.5,2.6,7.9,11,7.7,1.2,2,1.5,11,8.7,1.6,5.9,22,1.4,2.1,7.5,fold change (FC) [21]: 1.6; EC50 [22]: 11 µM; fold change (FC) [23]: 2.1; fold change (FC) [24]: 1.1; EC50 [25]: 63 µM; EC50 [26]: 7.6 µM; EC50 [27]: 8.2 µM; EC50 [28]: 5.6 µM; EC50 [29]: 12 µM; EC50 [30]: 7.3 µM; fold change (FC) [31]: 1.1; EC50 [32]: 6.3 µM; fold change (FC) [33]: 2; EC50 [34]: 8.8 µM; EC50 [35]: 8.9 µM
